Columns and labels:
P388 [1] = assay: Antitumor activity against mouse P388 cells allografted in female BDF1 mouse assessed as change in body weight at 6.25 mg/kg, ip administered daily for 9 days as Klucel suspension starting 24 hrs after tumor inoculation; format: functional; conditions: route intraperitoneal
Outline: (§1)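 Ascitic fluid carrying P388 cells was inoculated ip. Compound was given ip in nine daily doses, starting 24 h after inoculation, in Klucel (hydroxypropylcellulose) suspension or in saline with Tween-80. Body-weight difference (treated minus control) was recorded on day 5. Survival was scored as %T/C of median survival time, and 30-day survival counted as cure.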

P388 [2] = assay: Antitumor activity against mouse P388 cells allografted in female CDF1 mouse assessed as change in body weight at 200 mg/kg, ip administered daily for 9 days as Klucel suspension starting 24 hrs after tumor inoculation; format: functional; conditions: route intraperitoneal; outline: as §1
Mus musculus [3] = assay: Toxicity in female CDF1 mouse allografted with mouse P388 cells assessed as animal survival at 50 mg/kg, ip administered daily for 9 days as Klucel suspension starting 24 hrs after tumor inoculation; format: organism-based; parameters: dose 50 mg/kg, route intraperitoneal; conditions: in vivo
Outline: (§2)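 P-388 leukemia ascitic fluid inoculated ip. Compound given ip as a suspension in Klucel (hydroxypropylcellulose), once daily for nine doses beginning 24 h post-inoculation. Acute toxicity assessed as toxicity-day survivors per group. Survival was followed up to 30 days, with 30-day survival counted as "cure". Follows NCI screening protocols.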

P388 [4] = assay: Antitumor activity against mouse P388 cells allografted in female BDF1 mouse assessed as change in body weight at 12.5 mg/kg, ip administered daily for 9 days as Klucel suspension starting 24 hrs after tumor inoculation; format: functional; conditions: route intraperitoneal; outline: as §1
Mus musculus [5] = assay: Toxicity in male CDF1 mouse allografted with mouse P388 cells assessed as animal survival at 50 mg/kg, ip administered daily for 9 days as Klucel suspension starting 24 hrs after tumor inoculation; format: organism-based; parameters: dose 50 mg/kg, route intraperitoneal; conditions: in vivo; outline: as §2
P388 [6] = assay: Antitumor activity against mouse P388 cells allografted in female BDF1 mouse assessed as disease cures by measuring 30-days host survival at 6.25 mg/kg, ip administered daily for 9 days as Klucel suspension starting 24 hrs after tumor inoculation relative to control; format: functional; conditions: route intraperitoneal
Outline: (§3)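 P388 leukemia given as an ascitic fluid cell inoculum, ip, to mice of the strain and sex in each line. Nine daily ip doses were given in a Klucel (hydroxypropylcellulose) suspension, starting 24 h after inoculation. Read-out is median survival time as %T/C, with >125 taken as significant; a "cure" means 30-day survival.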

L1210 = assay: Antileukemic activity against mouse L1210 cells allografted in female BDF1 mouse assessed as change in body weight at 50 mg/kg, ip administered daily for 9 days as Klucel suspension starting 24 hrs after tumor inoculation; format: functional; conditions: route intraperitoneal
Outline: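 Ascitic fluid carrying L1210 cells was inoculated ip. Compound was given ip as a Klucel (hydroxypropylcellulose) suspension in nine daily doses, starting 24 h after inoculation. Body-weight difference (treated minus control) was recorded on day 5. Survival was scored as %T/C of mean survival time.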

P388 [7] = assay: Antitumor activity against mouse P388 cells allografted in female CDF1 mouse assessed as change in body weight at 50 mg/kg, ip administered daily for 9 days as Klucel suspension starting 24 hrs after tumor inoculation; format: functional; conditions: route intraperitoneal; outline: as §1
P388 [8] = assay: Antitumor activity against mouse P388 cells allografted in female CDF1 mouse assessed as change in body weight at 100 mg/kg, ip administered daily for 9 days as Klucel suspension starting 24 hrs after tumor inoculation; format: functional; conditions: route intraperitoneal; outline: as §1
P388 [9] = assay: Antitumor activity against mouse P388 cells allografted in male CDF1 mouse assessed as change in body weight at 12.5 mg/kg, ip administered daily for 9 days as Klucel suspension starting 24 hrs after tumor inoculation; format: functional; conditions: route intraperitoneal; outline: as §1
P388 [10] = assay: Antitumor activity against mouse P388 cells allografted in female CDF1 mouse assessed as disease cures by measuring 30-days host survival at 50 mg/kg, ip administered daily for 9 days as Klucel suspension starting 24 hrs after tumor inoculation relative to control; format: functional; conditions: route intraperitoneal; outline: as §3

## CC(=O)OCc1c(COC(C)=O)c(-c2ccccc2)n2c1CCC2
P388 [1]
  Activity: -0.4 g
P388 [2]
  Activity: 0.5 g
Mus musculus [3]
  Activity: Non-toxic
P388 [4]
  Activity: -1.2 g
Mus musculus [5]
  Activity: Non-toxic
P388 [6]
  T/C: 107%
L1210
  Activity: -2.6 g
P388 [7]
  Activity: -2.5 g
P388 [8]
  Activity: -2.8 g
P388 [9]
  Activity: -0.2 g
P388 [10]
  T/C: 79%

Source: ChEMBL document CHEMBL3244396, “Synthesis and antileukemic activity of 5-substituted 2,3-dihydro-6,7-bis(hydroxymethyl)-1H-pyrrolizine diesters” (J Med Chem, 1977)
